Data: ChEMBL document CHEMBL1123670, “Inhibitors of cyclic AMP phosphodiesterase. 2. Structural variations of N-cyclohexyl-N-methyl-4-[(1,2,3,5-tetrahydro- 2-oxoimidazo[2,1-b]quinazolin-7-yl)-oxy]butyramide (RS-82856)” (J Med Chem, 1987)

Assays:
[1] = species on record: Homo sapiens; experiment: Ratio of IC50 of inhibition of platelet aggregation to IC50 of inhibition of platelet PDE (Efficacy index); assay type: functional
Method in brief: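 Efficacy index is the IC50 for inhibition of ADP-induced platelet aggregation divided by the IC50 for human platelet PDE inhibition. Both IC50s come from graphical dose-response curves (five concentrations, triplicate).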

[2] = Inhibition of ADP-induced platelet aggregation; assay type: functional
Method in brief: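 ADP-induced platelet aggregation. Read-out is the rate of change in percentage transmission of the primary aggregation phase after 5 min incubation. Each agent tested at five concentrations in triplicate, with experiments repeated at least twice using platelets from different donors. IC50 (μM) determined graphically.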

[3] = biological target: Phosphodiesterase; PDE3 & PDE4 (Homo sapiens) (UniProt P27815+Q14432+Q08499+Q07343+Q13370+Q08493); experiment: In vivo inhibition of cyclic AMP phosphodiesterase from dog heart
Method in brief: (§1)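 Cyclic AMP phosphodiesterase prepared from human platelets (IC50, nM) or from rat or dog heart tissue (IC25, nM). Each agent tested at five inhibitor concentrations in triplicate. IC50/IC25 read graphically from the dose-response curve.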

[4] = biological target: Phosphodiesterase 3 (Homo sapiens, UniProt Q14432+Q13370); experiment: In vitro inhibition of cyclic AMP phosphodiesterase from human platelets
[5] = In vivo inhibition of cyclic AMP phosphodiesterase from rat heart; settings: in the assay text read “In vitro” for “In vivo”; method in brief: as §1
[6] = Canis lupus familiaris; target entry is the homologue from another species; in the assay text read “In vitro” for “In vivo”
[7] = Canis lupus familiaris; in the assay text read “In vitro” for “In vivo”; target entry is the homologue from another species

| Compound | IC50 [2] [nM] | IC25 [3, 6] [nM] | IC50 [4] [nM] | IC25 [3, 7] [nM] | Ratio [1] | IC25 [5] [nM] |
| --- | --- | --- | --- | --- | --- | --- |
| O=C1CN2Cc3cc(OCCCC(=O)N(CCCCCCO)C4CCCCC4)ccc3N=C2N1 | 4000 | 2 | 3.6 |  | 1111 |  |
| CC[C@H]1C(=O)NC2=Nc3ccc(OCCCC(=O)N(C)C4CCCCC4)cc3CN21 | 8200 | 450 | 580 |  | 14 |  |
| O=C1CN2Cc3cc(OCCCC(=O)N4CCCC4)ccc3N=C2N1 | 82000 |  | 340 |  | 241 | 1700 |
| COCCN(C(=O)CCCOc1ccc2c(c1)CN1CC(=O)NC1=N2)C1CCCCC1 | 105 |  | 1.3 | < 10 | 81 |  |
| CC[C@@H]1C(=O)NC2=Nc3ccc(OCCCC(=O)N(C)C4CCCCC4)cc3CN21 | 5600 |  | 370 | 620 | 15 |  |
| O=C1CN2Cc3cc(OCCCC(=O)N(CCCCO)C4CCCCC4)ccc3N=C2N1 | 4000 | 7.2 | 6.4 |  | 625 |  |
| CN(C(=O)CCCOc1ccc2c(c1)CN1C(=N2)NC(=O)C12CC2)C1CCCCC1 | 50000 |  | 760 | 3700 | 66 |  |
| CN(C(=O)CCCOc1ccc2c(c1)CN1CC(=O)NC1=N2)C1CCC(O)CC1 (centres undefined) | 25000 | 290 | 120 |  | 208 |  |
| C=c1c(=O)[nH]c2n1Cc1cc(OCCCC(=O)N(C)C3CCCCC3)ccc1N=2 | 150 |  | 2.7 | 45 | 55.5 |  |
| O=C1CN2Cc3cc(OCCCC(=O)N(CCN4CCOCC4)C4CCCCC4)ccc3N=C2N1 | 1000 | 32 | 4.1 |  | 243 |  |
| CC(O)[C@H]1C(=O)NC2=Nc3ccc(OCCCC(=O)N(C)C4CCCCC4)cc3CN21 (some centres undefined) | 22000 | 1700 | 1000 |  | 22 |  |
| CC(O)[C@@H]1C(=O)NC2=Nc3ccc(OCCCC(=O)N(C)C4CCCCC4)cc3CN21 (some centres undefined) | 54000 |  | 1600 | 3700 | 34 |  |
| O=C1CN2Cc3cc(OCCCC(=O)N4CCCC5CCCCC54)ccc3N=C2N1 (centres undefined) | 880 |  | 13.5 |  | 65 | 200 |
| CN(C(=O)CCCOc1ccc2c(c1)CN1CC(=O)NC1=N2)C1CCCC1 | 1450 | 25 | 48 |  | 30 |  |
| CN(C(=O)CCCCOc1ccc2c(c1)CN1CC(=O)NC1=N2)C1CCCCC1 | 860 |  | 4.6 |  | 187 | 22 |
| NC(=O)CN(C(=O)CCCOc1ccc2c(c1)CN1CC(=O)NC1=N2)C1CCCCC1 | 20000 | 100 | 11 |  | 1818 |  |
| CN(C(=O)CCCOc1ccc2c(c1)CN1CC(=O)NC1=N2)C1CCCCCCC1 | 190 |  | 2.2 | 1.6 | 86 |  |
| O=C1CN2Cc3cc(OCCCC(=O)N(Cc4ccccc4)Cc4ccccc4)ccc3N=C2N1 |  |  |  |  |  | 60 |
| CN(C(=O)CCCOc1ccc2c(c1)CN1C(=O)CNC1=N2)C1CCCCC1 | 120000 |  | 15000 | 1600 | 8 |  |
| CN(C(=O)CCCOc1ccc2c(c1)CN1C(=O)C(=O)NC1=N2)C1CCCCC1 | 150000 |  | 4400 | 1700 | 34 |  |
| CN(C(=O)NCCOc1ccc2c(c1)CN1CC(=O)NC1=N2)C1CCCCC1 | 8600 |  | 17 | 780 | 506 |  |
| CCN(C(=O)CCCOc1ccc2c(c1)CN1CC(=O)NC1=N2)C1CCCCC1 | 180 | 5.2 | 1.5 |  | 120 |  |
| CC(C)N(C(=O)CCCOc1ccc2c(c1)CN1CC(=O)NC1=N2)C1CCCCC1 | 260 |  | 3.2 | 15 | 81 |  |
| CC1c2cc(OCCCC(=O)N(C)C3CCCCC3)ccc2NC2=NC(=O)CN21 (centres undefined) | 130 |  | 5.9 | 14 | 22 |  |
| O=C1CN2Cc3cc(OCCCC(=O)NC4CCCCC4)ccc3N=C2N1 | 10000 |  | 72 | 180 | 139 |  |
| CN(C(=O)CCCOc1ccc2c(c1)CN1CC(=O)NC1=N2)C1CCCCCC1 | 250 | 4.2 | 1 |  | 250 |  |
| CN(C(=O)CCCCc1ccc2c(c1)CN1CC(=O)NC1=N2)C1CCCCC1 | 6600 |  | 200 | 220 | 33 |  |
| CN(C(=O)CCCOc1ccc2c(c1)NC1=NC(=O)CN1C2)C1CCCCC1 | 26000 | 64 | 150 |  | 173 |  |
| O=C1CN2Cc3cc(OCCCC(=O)N(CCCO)C4CCCCC4)ccc3N=C2N1 | 1700 |  | 6 | 17 | 283 |  |

Further molecules by falling IC50 [2], results first:

| IC50 [2] [nM] | IC25 [3, 6] [nM] | IC50 [4] [nM] | IC25 [3, 7] [nM] | Compound | Ratio [1] | IC25 [5] [nM] |
| --- | --- | --- | --- | --- | --- | --- |
| 90000 |  | 1200 |  | CN(C)C(=O)CCCOc1ccc2c(c1)CN1CC(=O)NC1=N2 | 75 |  |
| 82000 | 26 | 12 |  | O=C1CN2Cc3cc(OCCCC(=O)N(C(CO)CO)C4CCCCC4)ccc3N=C2N1 | 6833 |  |
| 60000 |  | 2000 | 1500 | CN(C(=O)CCCOc1cccc2c1CN1CC(=O)NC1=N2)C1CCCCC1 | 30 |  |
| 58000 | 6600 | 3100 |  | CN(C(=O)CCCS(=O)(=O)c1ccc2c(c1)CN1CC(=O)NC1=N2)C1CCCCC1 | 19 |  |
| 47000 | 380 | 690 |  | NC(=O)CCCOc1ccc2c(c1)CN1CC(=O)NC1=N2 | 68 |  |
| 25000 |  | 140 | 260 | CN(C(=O)CCCSc1ccc2c(c1)CN1CC(=O)NC1=N2)C1CCCCC1 | 178 |  |
| 15500 |  | 27.5 | 90 | CN(C(=O)CCCOc1ccc2c(c1)CN1C(=N2)NC(=O)[C@@H]1CO)C1CCCCC1 | 563 |  |
| 14500 |  | 260 |  | O=C1CN2Cc3cc(OCCCC(=O)N4CCCCC4)ccc3N=C2N1 | 56 | 1500 |
| 7000 |  | 820 |  | CN(C(=O)COc1ccc2c(c1)CN1CC(=O)NC1=N2)C1CCCCC1 | 8.5 | 4400 |
| 6900 | 72 | 18.5 |  | CN(C(=O)CCCOc1ccc2c(c1)CN1C(=N2)NC(=O)[C@H]1CO)C1CCCCC1 | 373 |  |
| 4300 |  | 470 | 2400 | CN(C(=O)CCCOc1ccc2c(c1)CN1C(=N2)NC(=O)C1(C)C)C1CCCCC1 | 9 |  |
| 3600 |  | 5.6 | 7 | O=C1CN2Cc3cc(OCCCC(=O)N(CCn4ccnc4)C4CCCCC4)ccc3N=C2N1 | 642 |  |
| 3400 |  | 18 | 43 | O=C1CN2Cc3cc(OCCCC(=O)OC4CCCCC4)ccc3N=C2N1 | 168 |  |
| 2700 |  | 4.9 | 2.3 | O=C1CN2Cc3cc(OCCCC(=O)N(CCCCCO)C4CCCCC4)ccc3N=C2N1 | 551 |  |
| 1900 | 100 | 130 |  | CN(C(=O)CCCOc1ccc2c(c1)CN1CCC(=O)NC1=N2)C1CCCCC1 | 14.6 |  |
| 1600 | 440 | 240 |  | CCOC(=O)CCCOc1ccc2c(c1)CN1CC(=O)NC1=N2 | 6.7 |  |
| 1500 |  | 13 | 58 | CN(C(=O)OCCOc1ccc2c(c1)CN1CC(=O)NC1=N2)C1CCCCC1 | 115 |  |
| 1100 | 100 | 14 |  | CN(C(=O)CCCOc1ccc2c(c1Cl)CN1CC(=O)NC1=N2)C1CCCCC1 | 79 |  |
| 1050 |  | 10 |  | O=C1CN2Cc3cc(OCCCC(=O)N4CCCc5ccccc54)ccc3N=C2N1 | 105 | 160 |
| 1000 |  | 4.5 | 18 | O=C1CN2Cc3cc(OCCCc4nnnn4C4CCCCC4)ccc3N=C2N1 | 222 |  |
| 700 | 10 | 2 |  | COC(=O)CN(C(=O)CCCOc1ccc2c(c1)CN1CC(=O)NC1=N2)C1CCCCC1 | 350 |  |
| 470 | 78 | 26 |  | C[C@H]1C(=O)NC2=Nc3ccc(OCCCC(=O)N(C)C4CCCCC4)cc3CN21 | 18 |  |
| 360 | 27 | 5.4 |  | C[C@@H]1C(=O)NC2=Nc3ccc(OCCCC(=O)N(C)C4CCCCC4)cc3CN21 | 66 |  |
